KCNK3 block – human KCNK3 channel inhibition, primary screen; B-score at 10 µM; CHO-KCNK3 thallium flux, FluxOR fluorescence; hits give low values; actives 0.84% (n = 340,000); O14649;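 active means B-score under library mean minus 4 SD, starting fluorescence ratio at most library mean plus 5 SD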;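 further: more negative B-score means stronger inhibition of thallium flux through KCNK3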
KCNQ1 inh – blocks the human KCNQ1 potassium channel | actives 1.3% (n = 310,000) | CHO-K1 KCNQ1, FluxOR thallium flux fluorescence; hits give high values | P51787 | B-score at 10 µM;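 active means compounds whose thallium flux B-score, printed positive for inhibition, exceeds three library SD while starting fluorescence stays within three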;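 further: channel opened by potassium depolarization with thallium stimulus after 20 min compound exposure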
hERG rescue – shields human hERG channel from block by proarrhythmic agents; CHO-hERG, FluxOR thallium flux, dofetilide IC70 present; activation (rescue from dofetilide block), less the hit threshold, % at 10 µM; Q12809; actives 0.51% (n = 310,000); AID 1511;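 active means activation above the mean of controls blocked by dofetilide plus 5 SD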;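 further: thallium influx through hERG after potassium depolarization seen as dye fluorescence rise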
Target sequence (Q12809 whole entry, looked up): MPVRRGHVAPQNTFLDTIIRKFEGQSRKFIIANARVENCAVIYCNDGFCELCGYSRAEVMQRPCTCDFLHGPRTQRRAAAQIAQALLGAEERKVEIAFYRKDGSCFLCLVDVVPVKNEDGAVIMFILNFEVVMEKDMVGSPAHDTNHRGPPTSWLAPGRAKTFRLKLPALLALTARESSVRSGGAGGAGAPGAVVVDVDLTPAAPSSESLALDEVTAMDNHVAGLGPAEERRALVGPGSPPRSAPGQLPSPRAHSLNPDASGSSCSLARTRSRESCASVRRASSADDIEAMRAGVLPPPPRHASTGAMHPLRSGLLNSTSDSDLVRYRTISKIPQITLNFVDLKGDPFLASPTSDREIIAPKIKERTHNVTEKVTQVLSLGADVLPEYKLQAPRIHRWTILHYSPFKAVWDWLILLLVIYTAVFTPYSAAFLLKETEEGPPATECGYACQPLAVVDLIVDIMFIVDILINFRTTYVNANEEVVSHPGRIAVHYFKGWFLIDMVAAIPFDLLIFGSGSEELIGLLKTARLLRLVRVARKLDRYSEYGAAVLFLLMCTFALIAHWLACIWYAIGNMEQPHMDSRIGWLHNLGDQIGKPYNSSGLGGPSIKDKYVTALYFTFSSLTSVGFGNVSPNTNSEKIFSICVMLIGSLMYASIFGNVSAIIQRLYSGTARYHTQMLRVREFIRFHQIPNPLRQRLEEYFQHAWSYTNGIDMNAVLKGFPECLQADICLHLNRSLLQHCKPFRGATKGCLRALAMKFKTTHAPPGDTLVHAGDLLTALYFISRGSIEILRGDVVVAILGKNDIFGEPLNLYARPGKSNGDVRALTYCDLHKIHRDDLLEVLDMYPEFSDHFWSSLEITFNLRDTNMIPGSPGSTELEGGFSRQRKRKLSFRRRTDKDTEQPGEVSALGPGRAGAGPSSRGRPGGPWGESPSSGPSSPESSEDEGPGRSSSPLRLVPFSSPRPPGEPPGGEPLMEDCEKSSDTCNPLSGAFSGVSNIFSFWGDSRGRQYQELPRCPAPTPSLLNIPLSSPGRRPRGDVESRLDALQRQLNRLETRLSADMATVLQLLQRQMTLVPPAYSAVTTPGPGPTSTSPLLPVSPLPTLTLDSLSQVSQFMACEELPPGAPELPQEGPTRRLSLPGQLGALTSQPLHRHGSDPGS
KCNQ1 act – potentiates or activates the human KCNQ1 potassium channel; CHO-K1 KCNQ1, thallium flux FluxOR fluorescence; hits give high values; B-score at 10 µM; actives 0.35% (n = 310,000);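 active means fluorescence ratio B-score, a plate-corrected score, at least three library SD, with initial intensity B-score within 5 SD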
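Assay system: stable KCNQ1 CHO-K1 line; medium: assay buffer, equal DMSO in all wells; timing: 90 min dye loading and 20 min compound exposure, both at room temperature; technique: kinetic FluxOR thallium fluorescence, 10-s 1-Hz baseline, 110-s post-stimulus read; read-out basis: B score of baseline-normalized fluorescence ratio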
KCNK9 block – blocks the human KCNK9 two-pore domain potassium channel; HEK293 KCNK9, FluxOR thallium flux fluorescence; hits give low values; B-score at 10 µM; Q9NPC2; actives 1.2% (n = 310,000);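 active means ratio B-score over 3 SD below the library mean, with starting fluorescence within 5 SD of its mean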;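 further: negative B-score means less thallium flux so channel inhibition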
Cl transport mod – KCC2 (human) Cl- transport modulation; KCC2 cells, thallium flux FluoZin-2 fluorescence; B-score of Tl+ flux slope (higher = more flux/activation; lower = inhibition) at 10 µM; Q9H2X9; actives 2.2% (n = 190,000);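 active means thallium flux slope and its plate-corrected score both differing from the plate sample mean at a set confidence after two filtering rounds, in either direction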;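 further: slope of fluorescence scaled to starting intensity during 10 to 20 s after thallium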
KCC2 sec1 – KCC2 (human) modulation, secondary assay; HEK293-KCC2, thallium flux, FluoZin2 fluorescence; hits give high values; actives 15% (n = 3,700); normalised thallium flux (F/F0 slope) at 10 µM; shares compounds with Cl transport mod;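 active means thallium flux slope above the same plate's solvent-only control mean plus 3 SD; inconclusive means the two replicate wells disagree; inactive means no significant difference from solvent-only control wells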
KCC2 bumet counter – bumetanide-insensitive thallium flux in KCC2 cells with ouabain, counter-screen. shares compounds with Cl transport mod. HEK293-KCC2 + bumetanide/ouabain, thallium flux FluoZin2; hits give high values. normalized thallium flux at 10 µM. actives 49% (n = 3,700). AID 1714;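 active means thallium entry rate above the same plate's blocked-transporter control wells by more than 3 SD; inconclusive means the two repeat wells disagree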;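 further: raw slope of fluorescence over initial fluorescence between 10 and 20 s after thallium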
KCC2 secondary2 – KCC2 (human) modulation, second secondary assay; normalized thallium flux at 10 µM; actives 23% (n = 3,700); HEK293-KCC2, thallium flux FluoZin2 fluorescence; actives lie on both sides; F/F0 rise rate, 10–20 s post-thallium; shares compounds with Cl transport mod; AID 1715;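 active means thallium flux slope more than 3 SD above or below the plate's solvent-only control mean, mostly below; inconclusive means the two repeat wells disagreed; inactive means no significant shift from solvent-only controls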;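 further: raw slope with 0.1% DMSO as baseline and bumetanide as block control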
HEK293 Tl flux – acts in parental HEK cells, KCC2 counter-screen; shares compounds with Cl transport mod; HEK293 parental cells, thallium flux FluoZin2, ouabain; baseline-ratio fluorescence slope, 10–20 s after thallium; thallium flux rate (normalised fluorescence) at 10 µM; actives 46% (n = 3,700); AID 1716;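 active means thallium flux rate significantly above the same plate's solvent-only control wells, beyond their mean plus 3 SD; inconclusive means the two replicate wells gave conflicting results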
KCC2 ouabain – modulates human KCC2 on retest with ouabain. shares compounds with Cl transport mod. HEK293-KCC2, thallium flux FluoZin2 fluorescence; bidirectional: low = inhibitor, high = activator. raw Tl+ flux slope (below DMSO = inhibition, above = activation) at 10 µM. actives 48% (n = 3,700). AID 1717;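 active means thallium flux slope beyond 3 SD from same-plate DMSO control mean in most replicates, usually higher, sometimes lower; inconclusive means repeat tests gave conflicting results; inactive means no significant difference from controls in most replicates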;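 further: slope of initial-normalized fluorescence between seconds 10 and 20 after thallium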
HEK293 Tl flux2 – acts in parental HEK cells, second KCC2 counter-screen. shares compounds with Cl transport mod. HEK293 parental, thallium flux FluoZin-2 fluorescence slope. thallium flux slope at 10 µM. actives 33% (n = 3,700);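 active means thallium flux slope above the same plate's solvent-control mean plus 3 SD in both duplicate wells; inconclusive means duplicate wells that disagreed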;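 further: run without ouabain in cells lacking the KCC2 cotransporter; slope of fluorescence scaled to its starting value between 10 and 20 s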
Active calls of the source: *; i = inactive; u = inconclusive; x = no result shown. In the library only some 4.1% were active in any assay of this set; here they are far more common.

SMILES	KCNK3 block	KCNQ1 inh	hERG rescue	KCNQ1 act	KCNK9 block	Cl transport mod	KCC2 sec1	KCC2 bumet counter	KCC2 secondary2	HEK293 Tl flux	KCC2 ouabain	HEK293 Tl flux2
Cc1nccc(-c2cccc(N/N=C(\C#N)C(=O)c3ccccc3)c2)n1	i	i	-10	i	i	-5.1*	u	0.036*	0.031	0.015*	0.025	0.011*
COc1ccc(C(=O)N2CCCC(c3ccccc3)C2)cc1 (stereo not given)	i	x	x	x	x	-4.8*	0.0053	0.0073*	0.025*	0.0072	u	0.011
S=C(NCCc1ccccc1)NC1CCCCCC1	i	i	-14	i	i	-4.2*	0.0058*	u	0.029	0.0065	u	0.011
O=C(c1ccc2[nH]c(=O)c(=O)[nH]c2c1)N1CCN(Cc2ccccc2)CC1	i	i	-5	i	i	x	x	x	x	x	x	x
O=C1CCCC2=C1C(c1ccccc1)C1C(=O)c3ccccc3C1=N2 (stereo not given)	i	i	-2	i	i	-0.61	x	x	x	x	x	x
O=C(CCCSc1nc2sc3c(c2c(=O)[nH]1)CCC3)NCCO	i	i	0	i	i	-4.2*	0.015	0.0047	0.028	0.0073	0.016	0.0098
Fc1ccc(CNC(=S)Nc2ccc(Cl)cc2Cl)cc1	i	i	-10	i	i	1.9	x	x	x	x	x	x
O=C(Nc1ccccc1C(=O)Nc1nnc(C(F)(F)F)s1)c1ccccc1	i	i	-28	i	i	3.2*	u	0.022*	0.033	u	0.019	0.011
O=C(/C=N/NC(=O)c1ccc(Cl)cc1Cl)c1ccccc1	i	i	-4	i	i	91*	0.0062	0.1*	0.062*	0.048*	0.076*	0.039*
O=C(NC(=S)Nc1ccc2c(c1)OCCO2)c1ccccc1F	i	i	-19	i	i	25*	0.0074	0.039*	0.042*	0.021*	0.038*	0.026*
CCN1C(=O)c2cccc3c(Cl)ccc(c23)C1=O	i	i	-5	i	i	-2.1	x	x	x	x	x	x
COc1ccccc1C(=O)NCC(=O)OCC(=O)Nc1cccc(S(=O)(=O)N(C)C)c1	i	i	-5	i	i	-1.6	x	x	x	x	x	x
CCCc1cc(C(=O)NNC(=S)Nc2cccc(C)c2)cs1	i	i	3	i	i	31*	0.0058	0.083*	0.063*	0.077*	0.065*	0.044*
O=C(/C=C/c1ccccc1)Nc1cccc(C(=O)NC2CC2)c1	i	x	x	x	x	x	x	x	x	x	x	x
CNS(=O)(=O)c1ccc(NC(=O)c2cc(-c3ccncc3)nc3ccc(Cl)cc23)cc1	i	i	-7	i	i	x	x	x	x	x	x	x
COc1ccc(-c2nc(Cn3c(SCc4ccc(F)cc4)nc4ccncc43)c(C)o2)cc1OC	i	i	-7	i	i	-3.5*	0.0083	0.0057	0.031	u	u	0.011
Cc1cccc(OCc2nnc(SCC(=O)c3cccs3)n2C)c1C	i	i	-6	i	i	-4.5*	0.0068	0.0042	0.024*	0.0075	0.016*	0.0096
CCOC(=O)c1c(NC(=S)Nc2ccc(OC)cc2)sc2c1CCCCC2	i	i	-8	i	i	4.7*	0.011	0.011*	0.033	0.012*	0.023	0.012
c1ccc(-c2csc(Cc3nnc4n3CCCCC4)n2)cc1	i	i	-8	i	i	-1.8	0.0061	0.0056	0.027	0.0065	0.014*	0.0096
OCCN1CCOCCOc2ccccc2OCCOCC1	i	i	-5	i	i	x	x	x	x	x	x	x
COc1ccccc1CN1C(=O)CN(C2CCCCCC2)C(=O)C1c1ccc(F)cc1 (stereo not given)	i	i	-12	i	i	-0.52	x	x	x	x	x	x
CC(C)Cn1c(-c2csc3ccccc23)n[nH]c1=S	i	i	-11	i	i	4.9*	0.0062	0.019*	0.034	0.018*	u	0.015*
CCOC(=O)/C(C)=N/NC(=O)c1cccc([N+](=O)[O-])c1	i	i	12*	i	i	32*	0.0072	0.026*	0.04*	0.027*	0.034*	0.022*
CC(NC(=O)Cn1cc2c(n1)CCCCC2)c1ccccc1 (stereo not given)	i	i	-7	i	i	-0.33	x	x	x	x	x	x
CC(C)N1CCC(=NNC(=O)c2cccs2)CC1	i	i	-10	i	i	x	x	x	x	x	x	x
O=C(Nc1nc2cc3c(cc2s1)OCO3)C1CC1	i	i	-5	i	i	0.59	x	x	x	x	x	x
COc1cc(NC(=O)c2c(-c3ccccc3Cl)noc2C)c2ncccc2c1	i	i	-12	i	i	x	x	x	x	x	x	x
CCOC(=O)c1cc2c(=O)[nH]ccc2nc1C(F)(F)F	i	i	-13	i	i	-0.12	x	x	x	x	x	x
Cc1ccc(OCCC(=O)OCC(=O)Nc2ccc(C)c(S(=O)(=O)N3CCOCC3)c2)cc1	i	x	x	x	x	x	x	x	x	x	x	x
O=C(O)CC/C(=C\c1ccc(N2CCOCC2)c([N+](=O)[O-])c1)c1nc2ccccc2s1	i	i	-8	i	i	-8.5*	0.0057	0.0048	0.021*	0.0074	u	0.011

Screens (PubChem)
